This is an account of results in ChEMBL document CHEMBL4706490, “New activators of eIF2α Kinase Heme-Regulated Inhibitor (HRI) with improved biophysical properties” (Eur J Med Chem, 2020).

A word on the pIC50: it is the negative decadic logarithm of the IC50, by convention in mol/L.

In assay [1] the target is Eukaryotic translation initiation factor 2 subunit 1 (Homo sapiens) (UniProt P05198). In words: Activation of eIF2alpha (unknown origin) assessed as fold stimulation ATF-4 surrogate eIF2alpha phosphorylation at 1.25 uM cell based Dual luciferase reporter assay. As to conditions: filed as activator. The essentials: (§1)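 Cells stably expressing firefly and renilla luciferase reporters were treated in 96-well plates at 10, 5, 2.5 and 1.25 µM and read with a dual glow luciferase kit. The firefly/renilla (F/R) ratio of each well was normalized to vehicle (DMSO) wells on the same plate, set at 1. Dose-response curves used triplicate points fitted to a logistic sigmoidal model.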
Sequence of Eukaryotic translation initiation factor 2 subunit 1 (Homo sapiens) (P05198 whole entry): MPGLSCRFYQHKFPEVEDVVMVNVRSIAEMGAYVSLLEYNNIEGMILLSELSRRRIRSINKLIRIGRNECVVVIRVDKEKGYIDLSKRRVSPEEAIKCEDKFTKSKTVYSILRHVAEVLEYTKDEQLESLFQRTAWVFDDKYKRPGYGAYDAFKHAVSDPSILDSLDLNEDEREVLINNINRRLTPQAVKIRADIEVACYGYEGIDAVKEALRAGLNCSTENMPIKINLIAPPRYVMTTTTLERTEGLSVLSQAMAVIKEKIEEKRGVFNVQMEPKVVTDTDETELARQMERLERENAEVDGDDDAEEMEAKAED

Assay [2] has the same target. The assay can be described thus: Activation of eIF2alpha (unknown origin) assessed as fold stimulation ATF-4 surrogate eIF2alpha phosphorylation at 5 uM cell based Dual luciferase reporter assay. The note with it: filed as activator. The method in brief: as §1
The nature of assay [3]: Antiproliferative activity against human CRL-2813 cells assessed as inhibition of cell growth measured after 5 days by SRB assay. The assay is classed as functional, cell-based. The method in brief:
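CRL-2813 cells in 96-well plates were kept for 5 days with 0.5 to 20 µM compound, then fixed in cold 10% trichloroacetic acid and stained with sulforhodamine B; bound dye absorbance was read. Percent growth was calculated as 100×[(T−T0)/(C−T0)] using day 5 treated, control and time-zero readings. IC50 is the concentration giving 50% growth inhibition.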
Background: The SRB assay estimates cell density from bound dye.

Assay [4] addresses Eukaryotic translation initiation factor 2 subunit 1 (Homo sapiens) (UniProt P05198). In words: Activation of eIF2alpha in human CRL-2813 cells assessed as eIF2alpha phosphorylation at 5 uM measured after 2 hrs Western blot analysis. The assay is classed as cell-based. The essentials:
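Adherent human melanoma CRL-2813 cells were grown in serum-containing, antibiotic-free medium to 70% confluence and exposed to 5 µM compound or vehicle for 2 hours. Cells were lysed in M-PER on ice, and protein was quantified by BCA and boiled in Laemmli buffer. Lysates were run on SDS-PAGE and immunoblotted for phospho-Ser51 eIF2α, total eIF2α and β-actin.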
Background: In western blotting, separated proteins are transferred to a membrane and probed.

For assay [5] the target is unchanged. In words: Activation of eIF2alpha in human CRL-2813 cells assessed as increase in CHOP expression at 5 uM measured after 8 hrs Western blot analysis. The assay is classed as cell-based. The method in brief:
(§2)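 CRL-2813 melanoma cells were grown in serum-containing, antibiotic-free medium to 70% confluence and treated with 5 µM compound for 8 hours. Lysates were made in M-PER on ice, protein was normalized by BCA, and samples were separated by SDS-PAGE. Blots were probed for CHOP, p27Kip1, cyclin D1 and β-actin.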

For assay [6] the target is unchanged. In words: Activation of eIF2alpha in human CRL-2813 cells assessed as decrease in cyclin D1 expression at 5 uM measured after 8 hrs Western blot analysis. The assay is classed as cell-based. The method in brief: as §2
The subject of the next assay is CRL-2813. In words: Effect on p27Kip1 expression in human CRL-2813 cells at 5 uM measured after 8 hrs Western blot analysis. The assay is classed as functional, cell-based. The essentials: as §2
The test system of another assay is MCF7. In words: Antiproliferative activity against human MCF7 cells transfected with HRI siRNA at 0.27 to 10 uM after 3 days by SRB assay. As to conditions: dose 0.27-10 µM, time 3.0 day.

pIC50: −log10 of the molar value. Activity calls are given as the source filed them. The rule behind the calls is not given here. A value given as a limit tells only on which side of the number the result lay.

Turning to `O=C(Nc1cccc(C(F)(F)F)c1)NC1CCC(Oc2ccc(C(F)(F)F)cc2)CC1` (configuration not stated), the fold change (FC) was determined as 3.6 in assay [1] and 9.2 in assay [2]. In addition, the negative logarithm of the IC50 (pIC50) in assay [3] (Homo sapiens, CRL2813, 120 h) was 6.05.
Take `N#Cc1cc(NC(=O)NC2CC(Oc3ccc(C(F)(F)F)cc3)C2)cc(C(F)(F)F)c1` (trans isomer) [listing 1 of 2 here]: the fold change (FC) came out at 4.4 in assay [1] and 10 in assay [2]. The outcome in assay [4] (filed as activator), in assay [5] (filed as activator) and in assay [6] (filed as activator) was Active. Besides, the outcome in the assay with CRL-2813 and with MCF7 was inactive.
On to `N#Cc1cccc(NC(=O)N[C@H]2CC[C@H](Oc3ccc(C(F)(F)F)cc3)C2)c1`, for which the results for the fold change (FC) in assay [1] and in assay [2] were 0.8 and 1.6, respectively. In assay [3] (Homo sapiens, CRL2813, 120 h), the pIC50 was 5.19.
In the case of `N#Cc1cccc(NC(=O)NC2CC(Oc3ccc(C(F)(F)F)cc3)C2)c1` (stereo in doubt; cis) [listing 1 of 2 here], the pIC50 in assay [3] (crl-2813) was under 5.00.
As for `Cc1ccc(F)cc1NC(=O)NC1CC(Oc2ccc(C(F)(F)F)cc2)C1` (configuration not stated), the fold change (FC) in assay [1] came out at 0.7; in assay [2], 1.4. The pIC50 in assay [3] (Homo sapiens, CRL2813, 120 h) was under 5.00.
For the compound `N#Cc1cc(NC(=O)NC2CCC(Oc3ccc(C(F)(F)F)cc3)CC2)cc(C(F)(F)F)c1` (configuration not stated), the fold change (FC) in assay [1] is 5.7; in assay [2], 13.8. The negative-log IC50 (pIC50) in assay [3] (Homo sapiens, CRL2813, 120 h) was 6.46. The outcome in assay [4] (filed as activator), in assay [5] (filed as activator) and in assay [6] (filed as activator) was Active. The result in the assay with CRL-2813 and in the assay on MCF7 was inactive.
Turning to `N#Cc1cc(NC(=O)N[C@H]2CC[C@H](Oc3ccc(C(F)(F)F)cc3)C2)cc(C(F)(F)F)c1`, the fold change (FC) in assay [1] was determined as 3.1; in assay [2], 8.3. Further, the negative-log IC50 (pIC50) in assay [3] (Homo sapiens, CRL2813, 120 h) is 5.92.
`O=C(Nc1ccc(F)c(F)c1)NC1CCC(Oc2ccc(C(F)(F)F)cc2)CC1` (trans isomer): the fold change (FC) in assay [1] was determined as 2.9; in assay [2], 5.6. For the same compound, the negative-log IC50 (pIC50) in assay [3] (Homo sapiens, CRL2813, 120 h) is 5.89.
In the case of `Cc1ccc(F)cc1NC(=O)N[C@H]1CC[C@H](Oc2ccc(C(F)(F)F)cc2)C1`, the fold change (FC) in assay [1] came to 1.4; in assay [2], 1.3. For the same compound, the negative logarithm of the IC50 (pIC50) in assay [3] (Homo sapiens, CRL2813, 120 h) was 5.10.
Regarding `N#Cc1cc(F)cc(NC(=O)N[C@H]2CC[C@H](Oc3ccc(C(F)(F)F)cc3)C2)c1`, the fold change (FC) was 2.4 in assay [1] and 8 in assay [2]. Moreover, the pIC50 in assay [3] (Homo sapiens, CRL2813, 120 h) was 5.72.
For `N#Cc1cccc(NC(=O)NC2CCC(Oc3ccc(C(F)(F)F)cc3)CC2)c1` (configuration not stated) the same measures were 1.9, 6.1 and 5.80.
Turning to `N#Cc1cc(NC(=O)NC2CC(Oc3ccc(C(F)(F)F)cc3)C2)cc(C(F)(F)F)c1` (trans isomer) [listing 2 of 2 here], the negative logarithm of the IC50 (pIC50) in assay [3] (Homo sapiens, CRL2813, 120 h) was 6.05.
With `N#Cc1cc(F)cc(NC(=O)NC2CCC(Oc3ccc(C(F)(F)F)cc3)CC2)c1` (configuration not stated), the values for the fold change (FC) in assay [1] and in assay [2] were 4.6 and 9.3, respectively. Also, in assay [3] (Homo sapiens, CRL2813, 120 h), the negative-log IC50 (pIC50) was 6.20. Moreover, the result in assay [4] (filed as activator), in assay [5] (filed as activator) and in assay [6] (filed as activator) was Active. Further, the outcome in the assay on CRL-2813 and in the assay with MCF7 was inactive.
Take `N#Cc1ccc(NC(=O)NC2CCC(Oc3ccc(C(F)(F)F)cc3)CC2)cc1F` (trans isomer): the fold change (FC) in assay [1] was 5.5; in assay [2], 10.4. Also, the negative logarithm of the IC50 (pIC50) in assay [3] (Homo sapiens, CRL2813, 120 h) was 6.34. For the same compound, the result in assay [4] (filed as activator), in assay [5] (filed as activator) and in assay [6] (filed as activator) was Active. Moreover, the outcome in the assay with CRL-2813 and in the assay on MCF7 was inactive.
For the compound `O=C(Nc1cccc(C(F)(F)F)c1)N[C@H]1CC[C@H](Oc2ccc(C(F)(F)F)cc2)C1`, the values for the fold change (FC) in assay [1] and in assay [2] were 1.2 and 7, respectively. The pIC50 in assay [3] (Homo sapiens, CRL2813, 120 h) is 5.60.
For the compound `N#Cc1ccc(NC(=O)NC2CCC(Oc3ccc(C(F)(F)F)cc3)CC2)c(F)c1` (configuration not stated), the fold change (FC) in assay [1] came out at 2.4; in assay [2], 6.2. In addition, the pIC50 in assay [3] (Homo sapiens, CRL2813, 120 h) was 5.85.
For `O=C(Nc1cccc(F)c1F)NC1CC(Oc2ccc(C(F)(F)F)cc2)C1` (trans isomer) the same measures were 0.8, 6.2 and 5.64.
Take `N#Cc1ccc(F)c(NC(=O)NC2CCC(Oc3ccc(C(F)(F)F)cc3)CC2)c1` (configuration not stated): the fold change (FC) in assay [1] is 1; in assay [2] it was 1.5. For the same compound, in assay [3] (Homo sapiens, CRL2813, 120 h), the pIC50 is under 5.00. Also, the result (in assay [4]; in assay [5]; in assay [6]; with CRL-2813) was inactive.
For the compound `O=C(Nc1cccc(C(F)(F)F)c1)NC1CC(Oc2ccc(C(F)(F)F)cc2)C1` (cis isomer) [listing 1 of 2 here], the fold change (FC) in assay [1] came to 1.2; in assay [2], 6.2.
With `O=C(Nc1cccc(C(F)(F)F)c1)NC1CC(Oc2ccc(C(F)(F)F)cc2)C1` (trans isomer) [listing 1 of 2 here], the negative logarithm of the IC50 (pIC50) in assay [3] (Homo sapiens, CRL2813, 120 h) is 5.47.
For `N#Cc1cc(F)cc(NC(=O)NC2CC(Oc3ccc(C(F)(F)F)cc3)C2)c1` (trans isomer), the fold change (FC) in assay [1] is 2; in assay [2], 5.3. Besides, in assay [3] (Homo sapiens, CRL2813, 120 h), the pIC50 is 5.55.
`N#Cc1cc(NC(=O)NC2CC(Oc3ccc(C(F)(F)F)cc3)C2)cc(C(F)(F)F)c1` (cis isomer): the fold change (FC) stood at 4.3 in assay [1] and 8.4 in assay [2].
Consider `O=C(Nc1cccc(C(F)(F)F)c1)NC1CC(Oc2ccc(C(F)(F)F)cc2)C1` (trans isomer) [listing 2 of 2 here], for which the fold change (FC) was found to be 2.4 in assay [1] and 6.5 in assay [2].
On the same counts, the results for `N#Cc1cccc(NC(=O)NC2CC(Oc3ccc(C(F)(F)F)cc3)C2)c1` (stereo in doubt; trans) [listing 1 of 2 here] are 1.6 and 3.5.
Regarding `N#Cc1cccc(NC(=O)NC2CC(Oc3ccc(C(F)(F)F)cc3)C2)c1` (stereo in doubt; trans) [listing 2 of 2 here], the pIC50 in assay [3] (crl-2813) was 5.31.
On to `N#Cc1cccc(NC(=O)NC2CC(Oc3ccc(C(F)(F)F)cc3)C2)c1` (stereo in doubt; cis) [listing 2 of 2 here], for which the values for the fold change (FC) in assay [1] and in assay [2] were 1.1 and 0.9, respectively.
In the case of `O=C(Nc1ccc(F)c(F)c1)NC1CC(Oc2ccc(C(F)(F)F)cc2)C1` (trans isomer), the fold change (FC) was determined as 2.2 in assay [1] and 4.5 in assay [2]. The pIC50 in assay [3] (Homo sapiens, CRL2813, 120 h) was 5.26.
Turning to `O=C(Nc1cccc(C(F)(F)F)c1)NC1CC(Oc2ccc(C(F)(F)F)cc2)C1` (cis isomer) [listing 2 of 2 here], in assay [3] (crl-2813), the pIC50 is 5.59.
Regarding `O=C(Nc1ccc(F)c(F)c1)N[C@H]1CC[C@H](Oc2ccc(C(F)(F)F)cc2)C1`, the fold change (FC) in assay [1] was determined as 0.9; in assay [2] it was 3.5. For the same compound, the pIC50 in assay [3] (Homo sapiens, CRL2813, 120 h) is 5.28.
With `Cc1ccc(F)cc1NC(=O)NC1CCC(Oc2ccc(C(F)(F)F)cc2)CC1` (configuration not stated), the values for the fold change (FC) in assay [1] and in assay [2] were 1.8 and 1.5, respectively. For the same compound, the pIC50 in assay [3] (Homo sapiens, CRL2813, 120 h) is 5.28. The result in assay [4] (filed as activator), in assay [5] (filed as activator) and in assay [6] (filed as activator) was Active. In addition, in the assay with CRL-2813, the outcome was inactive.
On to `O=C(Nc1cccc(F)c1F)NC1CCC(Oc2ccc(C(F)(F)F)cc2)CC1` (configuration not stated), for which the fold change (FC) in assay [1] is 4.7; in assay [2], 9.9. Also, in assay [3] (Homo sapiens, CRL2813, 120 h), the negative logarithm of the IC50 (pIC50) was 5.80. Besides, the outcome in assay [4] (filed as activator), in assay [5] (filed as activator) and in assay [6] (filed as activator) was Active. Moreover, the result in the assay on CRL-2813 was inactive.
Regarding `N#Cc1cc(NC(=O)NC2CCC(Oc3ccc(C(F)(F)F)cc3)CC2)ccc1F` (configuration not stated), the fold change (FC) in assay [1] turned out to be 3.7; in assay [2] it was 6.1. In addition, the pIC50 in assay [3] (Homo sapiens, CRL2813, 120 h) was 5.85.
